Test [1] has as its system HCT-116. The experiment in a line: Induction of apoptosis in human HCT116 cells assessed as early apoptotic cells at 500 nM after 48 hrs by Annexin V-FITC/propidium iodide staining-based flow cytometric analysis (reference value: 1.33%). The class given is functional.
For test [2], the system named is HCT-116. Description: Induction of apoptosis in human HCT116 cells assessed as late apoptotic cells at 500 nM after 48 hrs by Annexin V-FITC/propidium iodide staining-based flow cytometric analysis (reference value: 3.87%). The class given is functional.
In test [3] the test system is HCT-116. Description: Induction of apoptosis in human HCT116 cells assessed as live cells at 500 nM after 48 hrs by Annexin V-FITC/propidium iodide staining-based flow cytometric analysis (reference value: 89.6%). The class given is functional.
For test [4], the system named is HCT-116. Description: Induction of cell cycle arrest in human HCT116 cells assessed as accumulation at G2/M phase at 500 nM after 24 hrs by propidium iodide/RNase staining-based FACS analysis. The class given is functional. In outline:
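HCT116 cells cultured overnight in 6-well plates, exposed to compound at various concentrations for 24 h; FxCycle PI/RNase staining and flow cytometry for cell cycle phase distribution.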

The test system of test [5] is HCT-116. Description: Induction of apoptosis in human HCT116 cells assessed as necrotic cells at 500 nM after 48 hrs by Annexin V-FITC/propidium iodide staining-based flow cytometric analysis (reference value: 5.23%). The class given is functional.
Another test has as its system DU-145. Description: Antiproliferative activity against human DU145 cells after 96 hrs by MTT assay. The class given is functional, cell-based. Conditions: DU-145, 96 h.
The subject of test [6] is HCT-116. The experiment in a line: Antiproliferative activity against human HCT116 cells after 96 hrs by MTT assay. The class given is functional, cell-based. Conditions: HCT-116, 96 h.
For the next test, the system named is NCI-H1299. Description: Antiproliferative activity against human NCI-H1299 cells after 96 hrs by MTT assay. The class given is functional, cell-based. To be noted: NCI-H1299, 96 h.
The test system of the next test is HCT-8. Description: Antiproliferative activity against human HCT8 cells after 96 hrs by MTT assay. The class given is functional, cell-based. Conditions: HCT-8, 96 h.
The subject of a further test is MDA-MB-453. The experiment in a line: Antiproliferative activity against human MDA-MB-453 cells after 96 hrs by MTT assay. The class given is functional, cell-based. To be noted: MDA-MB-453, 96 h.
Another test deals with HGC-27. The experiment in a line: Antiproliferative activity against human HGC27 cells after 96 hrs by MTT assay. The class given is functional, cell-based. To be noted: HGC-27, 96 h.
In another test the test system is SW1990. Description: Antiproliferative activity against human SW1990 cells after 96 hrs by MTT assay. Conditions: SW1990, 96 h. The class given is functional, cell-based.
Another test deals with U-87 MG. Description: Antiproliferative activity against human U87 cells after 96 hrs by MTT assay. The class given is functional, cell-based, U-87MG ATCC.
Another test deals with Bel-7402. Description: Antiproliferative activity against human Bel7402 cells after 96 hrs by MTT assay. The class given is functional, cell-based. Conditions: Bel-7402, 96 h.
The next test concerns Huh-7. Description: Antiproliferative activity against human HuH7 cells after 96 hrs by MTT assay. The class given is functional, cell-based. Conditions: Huh-7, 96 h.
The test system of the next test is HepG2. Description: Antiproliferative activity against human HepG2 cells after 96 hrs by MTT assay. The class given is functional, cell-based. To be noted: HepG2, 96 h.
For a further test, the system named is K562. Description: Antiproliferative activity against human K562 cells after 96 hrs by MTT assay. The class given is functional, cell-based. To be noted: K562, 96 h.
The test system of another test is NCI-H460. The experiment in a line: Antiproliferative activity against human NCI-H460 cells after 96 hrs by MTT assay. The class given is functional, cell-based. To be noted: NCI-H460, 96 h.
The test system of another test is Capan-2. The experiment in a line: Antiproliferative activity against human Capan2 cells after 96 hrs by MTT assay. Conditions: Capan-2, 96 h. The class given is functional, cell-based.
In a further test the test system is MCF7. The experiment in a line: Antiproliferative activity against human MCF7 cells after 96 hrs by MTT assay. The class given is functional, cell-based. Conditions: MCF7, 96 h.
The target of another test is Histone deacetylase 1 (Homo sapiens, UniProt Q13547). Description: Inhibition of recombinant C-terminal His/FLAG-tagged HDAC1 (unknown origin) expressed in baculovirus infected Sf9 insect cells using Ac-peptide as substrate preincubated for 15 mins followed by substrate addition and measured after 1 hr.
The test system of test [7] is HCT-116. The experiment in a line: Potency index, ratio of IC50 for SAHA to test compound IC50 for human HCT116 cells. The class given is functional.
For test [8], the target named is Phosphatidylinositol 4,5-bisphosphate 3-kinase catalytic subunit alpha isoform (Homo sapiens, UniProt P42336). Description: Inhibition of recombinant human PI3Kalpha using PIP2 as substrate incubated for 1 hr by kinase-glo assay.
The next test deals with THP-1. The experiment in a line: Antiproliferative activity against human THP1 cells after 96 hrs by MTT assay. The class given is functional, cell-based. To be noted: THP-1, 96 h.

Active and inactive are the calls of the source. The rule behind the calls is not given here.

Phosphatidylinositol 4,5-bisphosphate 3-kinase catalytic subunit alpha isoform, sequence (P42336 whole entry, canonical isoform): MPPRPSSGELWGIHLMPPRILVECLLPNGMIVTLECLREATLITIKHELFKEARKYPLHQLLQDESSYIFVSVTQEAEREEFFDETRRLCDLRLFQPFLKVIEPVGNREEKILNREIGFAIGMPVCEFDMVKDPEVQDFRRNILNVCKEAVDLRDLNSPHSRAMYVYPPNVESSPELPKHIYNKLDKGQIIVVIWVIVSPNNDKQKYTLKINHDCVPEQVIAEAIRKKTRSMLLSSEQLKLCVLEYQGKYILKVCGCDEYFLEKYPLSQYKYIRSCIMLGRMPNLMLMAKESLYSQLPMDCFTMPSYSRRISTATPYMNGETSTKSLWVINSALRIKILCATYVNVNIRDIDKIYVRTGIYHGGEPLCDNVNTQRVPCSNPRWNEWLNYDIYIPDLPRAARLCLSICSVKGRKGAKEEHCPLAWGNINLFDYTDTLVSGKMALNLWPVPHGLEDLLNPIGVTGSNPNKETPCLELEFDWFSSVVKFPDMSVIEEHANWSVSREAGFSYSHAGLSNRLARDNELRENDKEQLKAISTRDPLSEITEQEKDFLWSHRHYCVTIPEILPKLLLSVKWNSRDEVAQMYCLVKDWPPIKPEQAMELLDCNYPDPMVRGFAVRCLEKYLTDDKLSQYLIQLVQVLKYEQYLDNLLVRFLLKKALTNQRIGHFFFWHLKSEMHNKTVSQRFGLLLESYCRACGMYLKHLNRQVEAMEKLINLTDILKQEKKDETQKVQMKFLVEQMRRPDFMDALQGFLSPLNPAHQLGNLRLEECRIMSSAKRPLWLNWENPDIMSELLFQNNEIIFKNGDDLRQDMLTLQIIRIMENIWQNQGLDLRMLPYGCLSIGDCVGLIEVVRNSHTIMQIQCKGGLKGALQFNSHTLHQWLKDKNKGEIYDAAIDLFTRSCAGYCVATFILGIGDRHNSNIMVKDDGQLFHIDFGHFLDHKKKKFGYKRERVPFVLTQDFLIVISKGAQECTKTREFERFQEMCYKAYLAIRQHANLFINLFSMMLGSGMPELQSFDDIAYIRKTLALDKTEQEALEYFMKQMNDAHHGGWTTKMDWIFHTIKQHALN
Histone deacetylase 1, sequence (Q13547 whole entry): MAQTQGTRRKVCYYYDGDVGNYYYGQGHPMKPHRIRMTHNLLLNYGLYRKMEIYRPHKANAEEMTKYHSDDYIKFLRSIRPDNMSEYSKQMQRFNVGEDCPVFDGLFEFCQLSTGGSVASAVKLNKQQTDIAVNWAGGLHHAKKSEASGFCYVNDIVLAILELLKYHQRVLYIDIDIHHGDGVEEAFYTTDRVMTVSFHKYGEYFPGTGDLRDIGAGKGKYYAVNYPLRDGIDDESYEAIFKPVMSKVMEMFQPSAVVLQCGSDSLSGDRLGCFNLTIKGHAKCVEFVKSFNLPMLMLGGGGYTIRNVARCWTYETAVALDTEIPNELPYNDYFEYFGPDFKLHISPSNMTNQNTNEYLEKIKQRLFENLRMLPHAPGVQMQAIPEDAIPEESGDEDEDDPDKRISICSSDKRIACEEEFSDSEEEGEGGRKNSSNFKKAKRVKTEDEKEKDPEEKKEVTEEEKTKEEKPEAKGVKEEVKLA

With `O=C(CCCCCCC(=O)Nc1ccccc1)NO` [VORINOSTAT], the Activity in the test with HCT-116 [1] is 2.72%; with HCT-116 [2], 5.21%; in the test with HCT-116 [3] it was 87.7%; in the test with HCT-116 [5], 4.33%. Besides, the outcome in the test on HCT-116 [4] was Active.

For the compound `COc1ccc(-c2nc(N3CCOCC3)c3sc(CN(C)c4ncc(C(=O)NO)cn4)cc3n2)cn1` [FIMEPINOSTAT], the IC50 in the test on DU-145 is 560 nM; in the test with HCT-116 [6], 5 nM; with NCI-H1299, 25 nM; in the test with HCT-8, 5 nM; with MDA-MB-453, 9 nM; in the test on HGC-27 it was 41 nM. Moreover, the IC50 came to 180 nM in the test on SW1990; 7 nM in the test on U-87 MG; 13 nM in the test on Bel-7402; 560 nM in the test on Huh-7; 15 nM in the test on HepG2; 280 nM in the test on K562. The IC50 in the test with NCI-H460 amounted to 150 nM; in the test with Capan-2, 7 nM; in the test with MCF7 it was 41 nM.

With `COc1ccc(-c2cc(OCCCCCCC(=O)NO)c3ncnc(C)c3c2)cn1`, the results for the IC50 (in the test on HCT-116 [6]; on Histone deacetylase 1; in test [8]) were 140 nM, 1.3 nM and 102 nM, respectively. Besides, in the test with HCT-116 [7], the “Ratio IC50” value is recorded as 10.

Take `Nc1cc(C(F)(F)F)c(-c2cc(N3CCOCC3)nc(N3CCOCC3)n2)cn1` [BUPARLISIB]: the Activity in the test with HCT-116 [1] is on record as 5.22%; with HCT-116 [2], 6.61%; in the test on HCT-116 [3] it was 84.7%; with HCT-116 [5], 3.46%. Moreover, the half-maximal inhibitory concentration (IC50) came out at 45000 nM in the test on DU-145; 1300 nM in the test with HCT-116 [6]; 3600 nM with NCI-H1299; 12000 nM in the test with THP-1; 1700 nM in the test on HCT-8; 370 nM in the test with MDA-MB-453. The IC50 in the test with HGC-27 amounted to 990 nM; in the test with SW1990 it was 1300 nM; in the test with U-87 MG, 4800 nM; in the test on Bel-7402, 13000 nM; in the test with Huh-7, 2000 nM; in the test on HepG2, 3200 nM. Moreover, the IC50 in the test on K562 is 7900 nM; in the test with NCI-H460 it was 3200 nM; in the test on Capan-2, 42000 nM; in the test on MCF7, 5700 nM. Moreover, the result with HCT-116 [4] was Active.

The values are drawn from ChEMBL document CHEMBL4311940, “Design, Synthesis, and Biological Evaluation of 4-Methyl Quinazoline Derivatives as Anticancer Agents Simultaneously Targeting Phosphoinositide 3-Kinases and Histone Deacetylases” (J Med Chem, 2019).
